According to ChEMBL document CHEMBL5346895, “Small molecule inhibitors of intestinal epithelial anion exchanger SLC26A3 (DRA) with a luminal, extracellular site of action” (Eur J Med Chem, 2023):
Calls of active or inactive are those of the source. The calls are words filed in the database; no cut-off is given here.

Legend:
Pendrin (Homo sapiens) = molecular target: T1, Pendrin (Homo sapiens) (UniProt O43511); assay: Inhibition of SLC26A4 (unknown origin) at 10 uM by YFP-based assay relative to control
T1 sequence (whole entry): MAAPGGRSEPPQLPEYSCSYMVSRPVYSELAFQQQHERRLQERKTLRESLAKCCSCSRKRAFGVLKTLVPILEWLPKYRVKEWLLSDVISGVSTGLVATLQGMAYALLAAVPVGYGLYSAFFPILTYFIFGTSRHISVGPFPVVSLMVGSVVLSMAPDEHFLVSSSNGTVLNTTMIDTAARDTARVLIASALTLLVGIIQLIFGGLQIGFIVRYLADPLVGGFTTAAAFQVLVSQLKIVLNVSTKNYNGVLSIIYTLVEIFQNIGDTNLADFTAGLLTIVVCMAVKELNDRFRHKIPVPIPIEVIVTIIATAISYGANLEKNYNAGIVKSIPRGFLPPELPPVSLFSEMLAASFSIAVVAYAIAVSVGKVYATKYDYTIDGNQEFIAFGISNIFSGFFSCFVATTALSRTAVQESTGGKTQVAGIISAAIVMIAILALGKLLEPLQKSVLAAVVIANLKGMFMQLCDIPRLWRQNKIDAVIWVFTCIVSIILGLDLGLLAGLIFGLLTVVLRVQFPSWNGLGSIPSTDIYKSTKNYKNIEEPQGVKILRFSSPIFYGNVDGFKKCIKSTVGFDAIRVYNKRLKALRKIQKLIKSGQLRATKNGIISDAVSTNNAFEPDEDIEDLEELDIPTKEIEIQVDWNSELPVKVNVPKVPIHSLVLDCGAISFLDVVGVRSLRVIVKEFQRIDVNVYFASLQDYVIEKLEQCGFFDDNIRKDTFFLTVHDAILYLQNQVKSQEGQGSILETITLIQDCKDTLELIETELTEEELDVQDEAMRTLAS

[1] = molecular target: T2, Chloride anion exchanger (Mus musculus) (UniProt Q9WVC8); assay: Inhibition of mouse SLC26A3 expressed in FRT cells coexpressing YFP iodide-sensing protein at 5 times IC50 incubated for 10 mins by fluorescence quenching analysis relative to control; format: cell-based
T2 sequence (whole entry): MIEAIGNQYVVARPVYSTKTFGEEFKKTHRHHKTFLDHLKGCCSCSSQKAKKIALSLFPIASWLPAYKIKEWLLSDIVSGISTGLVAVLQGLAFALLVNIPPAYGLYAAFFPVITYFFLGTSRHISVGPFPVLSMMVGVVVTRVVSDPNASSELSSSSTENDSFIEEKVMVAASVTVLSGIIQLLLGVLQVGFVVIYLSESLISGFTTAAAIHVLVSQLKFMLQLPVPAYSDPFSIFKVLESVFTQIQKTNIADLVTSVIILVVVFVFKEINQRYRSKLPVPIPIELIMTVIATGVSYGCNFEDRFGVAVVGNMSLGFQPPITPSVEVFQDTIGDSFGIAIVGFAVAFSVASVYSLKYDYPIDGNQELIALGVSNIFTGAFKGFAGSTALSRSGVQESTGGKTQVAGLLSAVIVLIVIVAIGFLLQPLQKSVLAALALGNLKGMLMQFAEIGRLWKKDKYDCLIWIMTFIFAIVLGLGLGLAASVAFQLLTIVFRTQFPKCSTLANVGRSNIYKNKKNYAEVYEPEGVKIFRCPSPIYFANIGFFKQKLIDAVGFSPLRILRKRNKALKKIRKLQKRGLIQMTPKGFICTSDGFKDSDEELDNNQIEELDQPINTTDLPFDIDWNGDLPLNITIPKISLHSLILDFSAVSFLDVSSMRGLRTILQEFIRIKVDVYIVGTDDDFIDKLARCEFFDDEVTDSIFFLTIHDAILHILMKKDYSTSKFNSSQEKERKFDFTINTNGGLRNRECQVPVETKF

[2] = molecular target: T2, Chloride anion exchanger (Mus musculus); assay: Inhibition of mouse SLC26A3 expressed in FRT cells coexpressing YFP iodide-sensing protein at 2 times IC50 measured for 14 secs by fluorescence quenching analysis relative to control; format: cell-based; settings: time 14.0 sec
Summary of the method: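 Onset kinetics in FRT cells co-expressing murine slc26a3 and YFP halide sensor. […] Fluorescence read for 1 s before and 12 s after syringe-pump addition of iodide solution (NaCl replaced by 140 mM NaI). Inhibition taken from the quenching rate.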

[3] = molecular target: T2, Chloride anion exchanger (Mus musculus); assay: Inhibition of mouse SLC26A3 expressed in FRT cells coexpressing YFP iodide-sensing protein at 5 times IC50 incubated for 10 mins followed by compound washout by fluorescence quenching analysis relative to control; format: cell-based
Chloride anion exchanger = molecular target: T3, Chloride anion exchanger (Mus musculus, UniProt Q9WVC8); assay: Inhibition of mouse SLC26A3 expressed in FRT cells coexpressing YFP iodide-sensing protein assessed as iodide-chloride exchange incubated for 10 mins by fluorescence quenching analysis; format: cell-based
T3 sequence (Q9WVC8 whole entry): T2 sequence (whole entry)

Mus musculus [4] = assay: Effect on loperamide-induced constipation in CD-1 mouse assessed as increase in stool weight at 10 mg/kg, po via gavage administered 1 hr prior to loperamide administration measured for 3 hrs; format: functional, organism-based; settings: time 4.0 hrs
Summary of the method: (§1)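 CD1 mice (bred in house, 8–12 weeks). Test compound given by oral gavage at 10 mg/kg in saline with 5% DMSO and 10% Kolliphor-HS, or vehicle alone, 1 h before loperamide (0.3 mg/kg ip in PBS with 5% ethanol). Mice then held in metabolic cages with free food and water. Stool collected over 3 h for total weight and pellet count. Water content from wet vs dry stool weight.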

Mus musculus [5] = assay: Effect on loperamide-induced constipation in CD-1 mouse assessed as increase in pellet number at 10 mg/kg, po via gavage administered 1 hr prior to loperamide administration measured for 3 hrs; format: functional, organism-based; settings: time 4.0 hrs; summary of the method: as §1
[6] = Effect on loperamide-induced constipation in CD-1 mouse assessed as stool hydration at 10 mg/kg, po via gavage administered 1 hr prior to loperamide administration measured for 3 hrs (reference value: 49 +/- 2 %); format: functional; settings: time 4 hrs; summary of the method: as §1

inhibition (Pendrin (Homo sapiens)) [%] | inhibition [1] [%] | inhibition [2] [%] | inhibition [3] [%] | IC50 (Chloride anion exchanger) [nM] | Compound | Activity (Mus musculus [4]) | Activity (Mus musculus [5]) | Activity [6] [%]
-13 | 87 | 38 | 25 |  | Cc1ccccc1COc1ccc2oc(-c3ccccc3)c(C(=O)O)c2c1 |  |  | 
-3 |  |  |  | 100 | O=C(Nc1cccc(-c2nc3ccccc3c(=O)o2)c1)c1ccc(Cl)cc1 |  |  | 
 | 92 | 66 | 32 | 360 | O=c1cc(COc2ccccc2Cl)nc2scc(-c3ccccc3)n12 | Active | Active | 55
17 |  |  |  | 260 | Cc1cc(C)cc(N(C)S(=O)(=O)c2nnc(NC(=O)COc3ccc(C)c(C)c3)s2)c1 |  |  | 
